Among the data in ChEMBL document CHEMBL1629444, “DNA-dependent protein kinase (DNA-PK) inhibitors. Synthesis and biological activity of quinolin-4-one and pyridopyrimidin-4-one surrogates for the chromen-4-one chemotype” (J Med Chem, 2010) are IC50 and Ratio values, retold here.

Test [1] in a line: Inhibition of DNA-PK isolated from human HeLa cell extract assessed as reduction in p53 Ser15 phosphorylation by chemiluminescence assay. It counts as cell-free.
Test [2] deals with HeLa. Kind of test: Potentiation of ionizing radiation-induced cytotoxicity in human HeLa cells assessed as dose modification ratio at 0.1 uM pretreated 1 hr before 2 Gy ionizing radiation by Giemsa staining relative untreated control. The format is functional. The essentials: (§1)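 HeLa cells seeded in six-well dishes and left overnight at 37 °C/5% CO2. Compound or vehicle given 1 h before a single 2 Gy X-ray dose, then incubated overnight. Medium replaced without compound and cells grown 6-8 days. Colonies Giemsa-stained and counted automatically. DMR is % survival at 2 Gy without compound divided by % survival at 2 Gy with compound.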

For test [3], the system named is HeLa. Nature of the test: Potentiation of ionizing radiation-induced cytotoxicity in human HeLa cells assessed as dose modification ratio at 0.5 uM pretreated 1 hr before 2 Gy ionizing radiation by Giemsa staining relative untreated control. The format is functional. The essentials: as §1

Structures are written as SMILES.

For the compound `O=c1cc(N2CCOCC2)oc2c1ccc1ccccc12`, in test [1], the IC50 – broadly, the point on the concentration scale where inhibition reaches its midpoint – is 230 nM.

On to `CCN1CCN(CC(=O)Nc2ccc(-c3cccc4c(=O)cc(N5CCOCC5)oc34)c3sc4ccccc4c23)CC1`, for which, in test [1], the IC50 amounted to 6 nM. Also, the Ratio in test [2] was found to be 3.2.

Consider `O=C(CN1CCNCC1)Nc1ccc(-c2cccn3c(=O)cc(N4CCOCC4)nc23)c2sc3ccccc3c12`, for which, in test [1], the IC50 was determined as 25 nM. The Ratio in test [3] was 6.2; in test [2] it was 1.5.

`O=C(CN1CCOCC1)Nc1ccc(-c2cccn3c(=O)cc(N4CCOCC4)nc23)c2sc3ccccc3c12`: in test [1], the IC50 came to 8 nM. The results for the Ratio in test [3] and in test [2] were 9.9 and 3.5, respectively.

As for `COCCN1CCN(CC(=O)Nc2ccc(-c3cccn4c(=O)cc(N5CCOCC5)nc34)c3sc4ccccc4c23)CC1`, the IC50 in test [1] was 22 nM. For the same compound, the values for the Ratio in test [3] and in test [2] were 14.4 and 4, respectively.

For the compound `CCN1CCN(CC(=O)Nc2ccc(-c3cccn4c(=O)cc(N5CCOCC5)nc34)c3sc4ccccc4c23)CC1`, the IC50 in test [1] turned out to be 18 nM. Besides, the Ratio in test [3] is on record as 7.7; in test [2], 1.4.

Turning to `O=C(CN1CCN(c2ccccn2)CC1)Nc1ccc(-c2cccn3c(=O)cc(N4CCOCC4)nc23)c2sc3ccccc3c12`, the IC50 in test [1] came to 175 nM. Also, the Ratio in test [3] is 3.9.

With `CN1CCN(CC(=O)Nc2ccc(-c3cccn4c(=O)cc(N5CCOCC5)nc34)c3sc4ccccc4c23)CC1`, the IC50 in test [1] turned out to be 24 nM. In addition, the Ratio in test [3] is 9.2; in test [2] it was 2.4.

In the case of `O=C(CN1CCN(CCO)CC1)Nc1ccc(-c2cccn3c(=O)cc(N4CCOCC4)nc23)c2sc3ccccc3c12`, the IC50 in test [1] was found to be 19 nM. For the same compound, the Ratio turned out to be 13.6 in test [3] and 1.4 in test [2].

In the case of `O=C(CN(CCO)CCO)Nc1ccc(-c2cccn3c(=O)cc(N4CCOCC4)nc23)c2sc3ccccc3c12`, the IC50 in test [1] was determined as 29 nM. Further, the Ratio in test [3] stood at 3.8; in test [2], 1.1.

Regarding `C[C@@H]1CN(CC(=O)Nc2ccc(-c3cccn4c(=O)cc(N5CCOCC5)nc34)c3sc4ccccc4c23)C[C@H](C)O1`, the IC50 in test [1] turned out to be 7 nM. For the same compound, in test [3], the Ratio is 15.1.

Consider `O=C(CN1CCN(CCOCCO)CC1)Nc1ccc(-c2cccn3c(=O)cc(N4CCOCC4)nc23)c2sc3ccccc3c12`, for which the IC50 in test [1] was found to be 51 nM. Further, the Ratio stood at 8.3 in test [3] and 1 in test [2].

`CC(C)NC(=O)CN1CCN(CC(=O)Nc2ccc(-c3cccn4c(=O)cc(N5CCOCC5)nc34)c3sc4ccccc4c23)CC1`: the IC50 in test [1] was 25 nM. The Ratio in test [3] stood at 7.3.

For the compound `O=C(CCN1CCOCC1)Nc1ccc(-c2cccn3c(=O)cc(N4CCOCC4)nc23)c2sc3ccccc3c12`, in test [1], the IC50 is 86 nM. For the same compound, the Ratio in test [3] and in test [2] was 6.2 each time.

With `O=C(CCN1CCCCC1)Nc1ccc(-c2cccn3c(=O)cc(N4CCOCC4)nc23)c2sc3ccccc3c12`, in test [1], the IC50 is 28 nM. Moreover, the Ratio in test [3] and in test [2] was 14.3 in each case.

Take `COc1ccc(CNCCC(=O)Nc2ccc(-c3cccn4c(=O)cc(N5CCOCC5)nc34)c3sc4ccccc4c23)cc1`: in test [1], the IC50 came out at 12 nM. The Ratio in test [3] and in test [2] was 6.7 throughout.

In the case of `O=C(CCNCC1CCCO1)Nc1ccc(-c2cccn3c(=O)cc(N4CCOCC4)nc23)c2sc3ccccc3c12` (centres undefined), the IC50 in test [1] stood at 77 nM. In addition, the Ratio in test [3] and in test [2] was 4.3 each time.

Take `O=C(CCNCCCN1CCOCC1)Nc1ccc(-c2cccn3c(=O)cc(N4CCOCC4)nc23)c2sc3ccccc3c12`: the IC50 in test [1] stood at 29 nM. For the same compound, the Ratio in test [3] and in test [2] was 1.7 in each case.

Turning to `CC(=O)N1CCN(CCC(=O)Nc2ccc(-c3cccn4c(=O)cc(N5CCOCC5)nc34)c3sc4ccccc4c23)CC1`, the IC50 in test [1] turned out to be 32 nM. The Ratio in test [3] and in test [2] was 2.1 each time.

Regarding `C[C@@H]1CN(CCC(=O)Nc2ccc(-c3cccn4c(=O)cc(N5CCOCC5)nc34)c3sc4ccccc4c23)C[C@H](C)O1`, the IC50 in test [1] came out at 27 nM. The Ratio in test [3] and in test [2] was 4.6 in each case.

In the case of `NCC(=O)Nc1ccc(-c2cccc3c(=O)cc(N4CCOCC4)[nH]c23)c2sc3ccccc3c12`, in test [1], the IC50 came to 198 nM. Further, the Ratio in test [3] came to 2.6.

As to `O=C(CN1CCOCC1)Nc1ccc(-c2cccc3c(=O)cc(N4CCOCC4)[nH]c23)c2sc3ccccc3c12`, the IC50 in test [1] came to 60 nM. Moreover, the Ratio in test [3] is reported as 3.1.

For `O=C(CN1CCNCC1)Nc1ccc(-c2cccc3c(=O)cc(N4CCOCC4)[nH]c23)c2sc3ccccc3c12`, the IC50 in test [1] amounted to 133 nM. The Ratio in test [3] stood at 2.2.

As for `COCCN1CCN(CC(=O)Nc2ccc(-c3cccc4c(=O)cc(N5CCOCC5)[nH]c34)c3sc4ccccc4c23)CC1`, the IC50 in test [1] was 33 nM. Also, the values for the Ratio in test [3] and in test [2] were 8.2 and 1.2, respectively.

For the compound `CCN1CCN(CC(=O)Nc2ccc(-c3cccc4c(=O)cc(N5CCOCC5)[nH]c34)c3sc4ccccc4c23)CC1`, the IC50 in test [1] stood at 61 nM. In test [3], the Ratio is recorded as 3.4.

As to `O=C(CN1CCN(c2ccccn2)CC1)Nc1ccc(-c2cccc3c(=O)cc(N4CCOCC4)[nH]c23)c2sc3ccccc3c12`, the IC50 in test [1] was 19 nM. In addition, the Ratio in test [3] worked out at 5.8.

On to `CN1CCN(CC(=O)Nc2ccc(-c3cccc4c(=O)cc(N5CCOCC5)[nH]c34)c3sc4ccccc4c23)CC1`, for which the IC50 in test [1] stood at 43 nM. Also, in test [3], the Ratio was determined as 2.5.

`O=C(CN1CCN(CCO)CC1)Nc1ccc(-c2cccc3c(=O)cc(N4CCOCC4)[nH]c23)c2sc3ccccc3c12`: the IC50 in test [1] stood at 18 nM. Moreover, the Ratio in test [3] was found to be 2.1.

Regarding `O=C(CNCCCN1CCOCC1)Nc1ccc(-c2cccc3c(=O)cc(N4CCOCC4)[nH]c23)c2sc3ccccc3c12`, in test [1], the IC50 was found to be 64 nM. Moreover, the Ratio in test [3] is recorded as 4.

Take `O=C(CCN1CCOCC1)Nc1ccc(-c2cccc3c(=O)cc(N4CCOCC4)[nH]c23)c2sc3ccccc3c12`: in test [1], the IC50 amounted to 179 nM. Besides, the Ratio in test [3] worked out at 2.8.

As for `O=C(CCN1CCCCC1)Nc1ccc(-c2cccc3c(=O)cc(N4CCOCC4)[nH]c23)c2sc3ccccc3c12`, the IC50 in test [1] was 51 nM. Besides, in test [3], the Ratio came out at 2.9.

With `O=C(CCNCC1CCCO1)Nc1ccc(-c2cccc3c(=O)cc(N4CCOCC4)[nH]c23)c2sc3ccccc3c12` (centres undefined), the IC50 in test [1] came out at 102 nM. The Ratio in test [3] was 2.1.

Turning to `CC(=O)N1CCN(CCC(=O)Nc2ccc(-c3cccc4c(=O)cc(N5CCOCC5)[nH]c34)c3sc4ccccc4c23)CC1`, in test [1], the IC50 came out at 21 nM. Besides, the Ratio in test [3] came out at 2.6.

For `O=C(CCN1CCCCCC1)Nc1ccc(-c2cccc3c(=O)cc(N4CCOCC4)[nH]c23)c2sc3ccccc3c12`, the IC50 in test [1] was determined as 141 nM. In test [3], the Ratio is on record as 2.2.

With `C[C@@H]1CN(CCC(=O)Nc2ccc(-c3cccc4c(=O)cc(N5CCOCC5)[nH]c34)c3sc4ccccc4c23)C[C@H](C)O1`, the IC50 in test [1] is 14 nM. Further, the Ratio in test [3] was found to be 2.2.

`O=C(CN1CCOCC1)Nc1ccc(-c2cccn3c(=O)cc(N4CCOCC4)nc23)c2oc3ccccc3c12`: in test [1], the IC50 is 59 nM. Also, the Ratio is listed as 2.3 in test [3] and 1.4 in test [2].

Consider `CN1CCN(CC(=O)Nc2ccc(-c3cccn4c(=O)cc(N5CCOCC5)nc34)c3oc4ccccc4c23)CC1`, for which, in test [1], the IC50 is 30 nM. Also, the Ratio in test [3] was determined as 4.3; in test [2], 1.1.

Turning to `C[C@@H]1CN(CC(=O)Nc2ccc(-c3cccn4c(=O)cc(N5CCOCC5)nc34)c3oc4ccccc4c23)C[C@H](C)O1`, the IC50 in test [1] came out at 15 nM. The Ratio came out at 3 in test [3] and 1 in test [2].

In the case of `CCN1CCN(CC(=O)Nc2ccc(-c3cccn4c(=O)cc(N5CCOCC5)nc34)c3oc4ccccc4c23)CC1`, in test [1], the IC50 worked out at 29 nM. Further, the Ratio in test [3] came out at 6.4; in test [2] it was 1.1.

Take `O=C(CN1CCN(CCO)CC1)Nc1ccc(-c2cccn3c(=O)cc(N4CCOCC4)nc23)c2oc3ccccc3c12`: the IC50 in test [1] turned out to be 17 nM. Besides, the Ratio is 5.8 in test [3] and 1.3 in test [2].

Turning to `CC(C)NC(=O)CN1CCN(CC(=O)Nc2ccc(-c3cccn4c(=O)cc(N5CCOCC5)nc34)c3oc4ccccc4c23)CC1`, in test [1], the IC50 came out at 36 nM. The Ratio in test [3] is given as 13; in test [2], 1.7.

Turning to `O=C(CCN1CCOCC1)Nc1ccc(-c2cccn3c(=O)cc(N4CCOCC4)nc23)c2oc3ccccc3c12`, the IC50 in test [1] was 77 nM. For the same compound, the Ratio worked out at 6.3 in test [3] and 1.3 in test [2].

With `O=C(CCN1CCCCC1)Nc1ccc(-c2cccn3c(=O)cc(N4CCOCC4)nc23)c2oc3ccccc3c12`, the IC50 in test [1] turned out to be 21 nM. Further, the Ratio is recorded as 1 in test [3] and 2.5 in test [2].

For the compound `C[C@@H]1CN(CCC(=O)Nc2ccc(-c3cccn4c(=O)cc(N5CCOCC5)nc34)c3oc4ccccc4c23)C[C@H](C)O1`, the IC50 in test [1] was determined as 70 nM. Further, the Ratio was 4.1 in test [3] and 0.9 in test [2].

With `O=C(CCNCC1CCCO1)Nc1ccc(-c2cccn3c(=O)cc(N4CCOCC4)nc23)c2oc3ccccc3c12` (centres undefined), the IC50 in test [1] is 75 nM. Moreover, the Ratio is 7.4 in test [3] and 1.3 in test [2].

As for `O=C(CN1CCOCC1)Nc1ccc(-c2cccc3c(=O)cc(N4CCOCC4)[nH]c23)c2oc3ccccc3c12`, the IC50 in test [1] was 112 nM. For the same compound, the Ratio is on record as 1.6 in test [3] and 1.1 in test [2].

Turning to `O=c1cc(N2CCOCC2)nc2c3ccccc3ccn12`, the IC50 in test [1] is 280 nM.
